Source: PubChem BioAssay (several laboratories)
The sample as a whole holds a higher share of hits than the screen did.
Fibroblast inh = blocks proliferation of human lung fibroblasts. viability, % at 10 µM. 85,000 compounds, 1.1% hits. LL 47 human lung fibroblast viability, ATP luminescence; hits give low values;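 active = viability at or below 50% in the single dose screen; inactive = viability above 50%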;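 also: compound exposure lasted 72 h before the ATP readout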
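Benchmarks: Cell-only wells, no compound | Test system: LL 47 human lung fibroblasts, passage 12 or lower | Input: 1,150 cells/well | Measured by: CellTiter-Glo luminescence measuring cellular ATP | Medium: IMEM, 15% FBS supplement | Schedule: Overnight attachment after seeding, then 72 h compound exposure at 37 °C | Doses: Compound addition at 0.1% DMSO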
H69AR growth 86K = growth inhibitors of human H69AR lung tumor cells; viability, % at 10 µM; 85,000 compounds, 6% hits; H69AR lung tumor viability, ATP luminescence, 72 h; hits give low values;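 active = viability at or below 40%; inactive = viability above 40%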;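 also: multidrug resistant small cell line overexpressing MRP-1 efflux transporter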
PTEN del growth = suppresses growth of cells with PTEN deletion; HCT116 PTEN-null viability, CellTiter-Glo, 60 h; hits give low values; viability, % at 10 µM; 140,000 compounds, 1.2% hits;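 active = viability at or below a set limit, 4 SD under the median of all tested compounds, cut at about 3.7% in these data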;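 also: PTEN knockout HCT116 line with beta catenin targeted HCT116 as companion control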
HCT116 bCat-KO = beta-catenin-lacking colon tumor cell growth suppression. HCT116 beta-catenin knockout viability, CellTiter-Glo, 60 h; hits give low values. viability, % at 10 µM. 140,000 compounds, 1.5% hits. AID 818;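 active = viability at or under a set limit, the compound median less 4 SD, cut at about 6% in these data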
Phagocyt inh = macrophage phagocytosis inhibition | 110,000 compounds, 0.07% hits | inhibition, % at 5 µM | J774A.1 macrophage IgG-bead phagocytosis, imaging;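 active = inhibition above the mean of the plate negative controls plus 5 SD, cut at about 13% in these data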;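 also: phagocytic index as fraction of beads internalized from green versus red external bead signal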
HUVEC inhibit = blocks proliferation of human endothelial cells. HUVEC proliferation, CellTiter-Glo luminescence, 72 h; hits give low values. viability, % at 10 µM (by protocol). 86,000 compounds, 1.1% hits;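 active = viability at or below 30%; inactive = viability above 30%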
A number is an active result.

What do the screens show for `O=C(CC1SCCNC1=O)Nc1cc(Cl)cc(Cl)c1` (centres undefined)?
Fibroblast inh: 47; H69AR growth 86K: inactive; PTEN del growth: inactive; HCT116 bCat-KO: inactive; Phagocyt inh: inactive; HUVEC inhibit: inactive

What do the screens show for `CCC(C)Sc1nc2c(cnn2-c2ccc(C)c(C)c2)c(=O)[nH]1` (centres undefined)?
PTEN del growth: inactive; HCT116 bCat-KO: inactive; Phagocyt inh: inactive

Results for c1ccc(Cn2c(CNc3nc4ccccc4n3CCN3CCCCC3)nc3ccccc32)cc1 ?
Fibroblast inh: inactive; H69AR growth 86K: 9.6; PTEN del growth: inactive; HCT116 bCat-KO: inactive; HUVEC inhibit: 14.8

What do the screens show for `CCOC(=O)N1CCN(C(=O)N2CCOCC2)CC1`?
Fibroblast inh: inactive; H69AR growth 86K: inactive; PTEN del growth: inactive; HCT116 bCat-KO: inactive; Phagocyt inh: inactive; HUVEC inhibit: inactive

How did Cc1nc(C)c(C(=O)NNC(=O)c2ccc(Br)cc2)s1 do in these assays?
PTEN del growth: inactive; HCT116 bCat-KO: inactive; Phagocyt inh: inactive

What do the screens show for `CC(C)[C@@H]1NC(=O)c2cc([N+](=O)[O-])cc(I)c2NCCCC[C@@H](C(=O)NC(CC(=O)O)C(N)=O)NC(=O)[C@H](CO)NC1=O` (some centres undefined)?
PTEN del growth: inactive; HCT116 bCat-KO: inactive

Results for COc1ccccc1CCNCc1ccc(OC)c(OCc2ccccc2)c1 ?
PTEN del growth: inactive; HCT116 bCat-KO: inactive; Phagocyt inh: inactive

Results for CCOc1cc(-c2nc3ccccn3c2NCC2CCCO2)ccc1O (centres undefined) ?
Fibroblast inh: inactive; H69AR growth 86K: 28; PTEN del growth: inactive; HCT116 bCat-KO: inactive; HUVEC inhibit: inactive

What do the screens show for `CCc1nc(SCC(=O)N2CCCc3ccccc32)c2oc3ccccc3c2n1`?
Fibroblast inh: inactive; H69AR growth 86K: inactive; PTEN del growth: inactive; HCT116 bCat-KO: inactive; Phagocyt inh: inactive; HUVEC inhibit: inactive

How did CCOc1cc(/C=N/NC(=O)Cn2nc([N+](=O)[O-])cc2C)cc(Br)c1OCc1ccccc1C do in these assays?
Fibroblast inh: 5.9; H69AR growth 86K: 0.6; PTEN del growth: 2.1; HCT116 bCat-KO: 1.5; Phagocyt inh: inactive; HUVEC inhibit: 3.6

How did CCn1cc(C(=O)NC2CCCCCC2)c2cc(OC)c(OC)cc2c1=O do in these assays?
Fibroblast inh: inactive; H69AR growth 86K: inactive; PTEN del growth: inactive; HCT116 bCat-KO: inactive; Phagocyt inh: inactive; HUVEC inhibit: inactive

How did O=C(Nc1ccccc1)c1ccc(-c2ccc(Br)cc2)o1 do in these assays?
Fibroblast inh: inactive; H69AR growth 86K: inactive; PTEN del growth: inactive; HCT116 bCat-KO: inactive; HUVEC inhibit: inactive

Results for O=C(CCc1ccc(Oc2cc([N+](=O)[O-])cc([N+](=O)[O-])c2)cc1)N1CCCCC1 ?
PTEN del growth: inactive; HCT116 bCat-KO: inactive; Phagocyt inh: inactive

How did C=C(C)CN1C(=O)C(O)(CC(=O)c2ccc3c(c2)OCCO3)c2ccccc21 (centres undefined) do in these assays?
Fibroblast inh: inactive; H69AR growth 86K: 39; PTEN del growth: inactive; HCT116 bCat-KO: inactive; Phagocyt inh: inactive; HUVEC inhibit: inactive

Results for NC(=O)c1ccc(N=Cc2ccc([N+](=O)[O-])s2)cc1 ?
PTEN del growth: 1.3; HCT116 bCat-KO: 1.6; Phagocyt inh: inactive

How did COc1ccc(Nc2ncnc3ccccc23)c(OC)c1 do in these assays?
Fibroblast inh: inactive; H69AR growth 86K: inactive; PTEN del growth: inactive; HCT116 bCat-KO: inactive; HUVEC inhibit: inactive

How did COc1cccc(C2CC(c3cccc(NS(C)(=O)=O)c3)=NN2C(=O)c2ccccc2)c1OC (centres undefined) do in these assays?
PTEN del growth: inactive; HCT116 bCat-KO: inactive; Phagocyt inh: inactive

What do the screens show for `COc1ccc(N(C)C2=NS(=O)(=O)c3ccccc32)cc1`?
Fibroblast inh: inactive; H69AR growth 86K: 17; PTEN del growth: inactive; HCT116 bCat-KO: inactive; Phagocyt inh: inactive; HUVEC inhibit: inactive

How did CCOC(=O)c1nnc(-c2ccccc2)nc1Oc1ccc(Cl)cc1 do in these assays?
PTEN del growth: inactive; HCT116 bCat-KO: inactive; Phagocyt inh: inactive

Results for CCN(Cc1cc2cc(OC)ccc2[nH]c1=O)C(=O)c1ccncc1 ?
Fibroblast inh: inactive; H69AR growth 86K: inactive; PTEN del growth: inactive; HCT116 bCat-KO: inactive; Phagocyt inh: inactive; HUVEC inhibit: inactive

What do the screens show for `COC(=O)c1cc(COc2ccc3c(c2)oc(=O)c2ccccc23)c(C)o1`?
Fibroblast inh: inactive; H69AR growth 86K: 19.6; PTEN del growth: inactive; HCT116 bCat-KO: inactive; HUVEC inhibit: 24.8

What do the screens show for `N#Cc1c(NC(=O)c2cc(C3CC3)on2)sc2c1CCC2`?
Fibroblast inh: inactive; H69AR growth 86K: 33; PTEN del growth: inactive; HCT116 bCat-KO: inactive; Phagocyt inh: inactive; HUVEC inhibit: inactive

Results for CCN1CCN(C(=O)c2cn(CCOC)c(=O)c3c2c2ccccc2n3C)CC1 ?
H69AR growth 86K: inactive; PTEN del growth: inactive; HCT116 bCat-KO: inactive; Phagocyt inh: inactive; HUVEC inhibit: inactive

What do the screens show for `CC(=O)Nc1cccc(NC(=O)Cc2nc(-c3ccccc3)sc2-c2ccc(C)cc2)c1`?
PTEN del growth: 1.4; HCT116 bCat-KO: inactive; Phagocyt inh: inactive

How did Cc1ccc(NC(=O)Cc2ncc(C(F)(F)F)cc2Cl)cc1Cl do in these assays?
PTEN del growth: inactive; HCT116 bCat-KO: inactive; Phagocyt inh: inactive

Results for CCCCNC(=O)CSc1nc2ccccc2c(=O)n1CC1COc2ccccc2O1 (centres undefined) ?
Fibroblast inh: inactive; H69AR growth 86K: 27; PTEN del growth: inactive; HCT116 bCat-KO: inactive; Phagocyt inh: inactive; HUVEC inhibit: inactive

What do the screens show for `CCOC(=O)C1=C(CN2c3ccccc3CC2C)NC(=O)NC1c1ccccc1` (centres undefined)?
Fibroblast inh: inactive; H69AR growth 86K: inactive; PTEN del growth: inactive; HCT116 bCat-KO: inactive; Phagocyt inh: inactive; HUVEC inhibit: inactive

What do the screens show for `CN(O)/C=c1/ccc2c(n1)C(=O)C=CC=2`?
Fibroblast inh: inactive; H69AR growth 86K: 37; PTEN del growth: inactive; HCT116 bCat-KO: inactive; HUVEC inhibit: inactive

Results for CCOc1cccc2cc(-c3nnc(NCc4ccco4)s3)c(=O)oc12 ?
Fibroblast inh: inactive; H69AR growth 86K: 3.7; PTEN del growth: inactive; HCT116 bCat-KO: inactive; Phagocyt inh: inactive; HUVEC inhibit: 19.5

What do the screens show for `COc1ccc(-n2c(Cc3cccn3C)nnc2SCC(=O)Nc2cccc(OC)c2)cc1`?
Fibroblast inh: inactive; H69AR growth 86K: 37; PTEN del growth: inactive; HCT116 bCat-KO: inactive; Phagocyt inh: inactive; HUVEC inhibit: inactive

Results for O=C(/C=C/c1ccccc1)CC(O)(c1ccccc1)C(F)(F)F (centres undefined) ?
Fibroblast inh: 35; H69AR growth 86K: 2.0; HCT116 bCat-KO: 3.9; Phagocyt inh: inactive; HUVEC inhibit: 26

What do the screens show for `CCc1ccc2c(c1)C1(NN=C(c3cccc4ccccc34)S1)C(=O)N2` (centres undefined)?
Fibroblast inh: 34.5; H69AR growth 86K: 18.9; PTEN del growth: inactive; HCT116 bCat-KO: inactive; HUVEC inhibit: inactive

What do the screens show for `COc1ccc(/C=C/C(=O)CC(O)(c2ccccc2)C(F)(F)F)cc1` (centres undefined)?
Fibroblast inh: inactive; H69AR growth 86K: 38; PTEN del growth: inactive; HCT116 bCat-KO: inactive; HUVEC inhibit: inactive

Results for COc1ccc(OC)c(-c2cc(C(=O)Nc3cccc(Cl)c3)no2)c1 ?
Fibroblast inh: inactive; H69AR growth 86K: 33.9; PTEN del growth: inactive; HCT116 bCat-KO: inactive; Phagocyt inh: inactive; HUVEC inhibit: inactive
